Results published in ChEMBL document CHEMBL4619791, “3-Difluoroalkyl Quaternary Oxindoles Inhibit Macrophage Pyroptosis by Blocking Inflammasome Recruitment of Caspase-1” (ACS Med Chem Lett, 2020).
The source made the active and inactive calls. The rule behind the calls is not given here.

Assays:
[1] = biological target: NACHT, LRR and PYD domains-containing protein 3 (Mus musculus) (UniProt Q8R4B8); assay: Activation of NLRP3 in LPS-primed C57BL/6 mouse primary BMDM transfected with eGFP-tagged ASC assessed as nigericin-induced ASC oligomerization by measuring speck formation at 5 uM by confocal microscopy
Chain of NACHT, LRR and PYD domains-containing protein 3 (Mus musculus) (Q8R4B8 whole entry, the tested form may be a part): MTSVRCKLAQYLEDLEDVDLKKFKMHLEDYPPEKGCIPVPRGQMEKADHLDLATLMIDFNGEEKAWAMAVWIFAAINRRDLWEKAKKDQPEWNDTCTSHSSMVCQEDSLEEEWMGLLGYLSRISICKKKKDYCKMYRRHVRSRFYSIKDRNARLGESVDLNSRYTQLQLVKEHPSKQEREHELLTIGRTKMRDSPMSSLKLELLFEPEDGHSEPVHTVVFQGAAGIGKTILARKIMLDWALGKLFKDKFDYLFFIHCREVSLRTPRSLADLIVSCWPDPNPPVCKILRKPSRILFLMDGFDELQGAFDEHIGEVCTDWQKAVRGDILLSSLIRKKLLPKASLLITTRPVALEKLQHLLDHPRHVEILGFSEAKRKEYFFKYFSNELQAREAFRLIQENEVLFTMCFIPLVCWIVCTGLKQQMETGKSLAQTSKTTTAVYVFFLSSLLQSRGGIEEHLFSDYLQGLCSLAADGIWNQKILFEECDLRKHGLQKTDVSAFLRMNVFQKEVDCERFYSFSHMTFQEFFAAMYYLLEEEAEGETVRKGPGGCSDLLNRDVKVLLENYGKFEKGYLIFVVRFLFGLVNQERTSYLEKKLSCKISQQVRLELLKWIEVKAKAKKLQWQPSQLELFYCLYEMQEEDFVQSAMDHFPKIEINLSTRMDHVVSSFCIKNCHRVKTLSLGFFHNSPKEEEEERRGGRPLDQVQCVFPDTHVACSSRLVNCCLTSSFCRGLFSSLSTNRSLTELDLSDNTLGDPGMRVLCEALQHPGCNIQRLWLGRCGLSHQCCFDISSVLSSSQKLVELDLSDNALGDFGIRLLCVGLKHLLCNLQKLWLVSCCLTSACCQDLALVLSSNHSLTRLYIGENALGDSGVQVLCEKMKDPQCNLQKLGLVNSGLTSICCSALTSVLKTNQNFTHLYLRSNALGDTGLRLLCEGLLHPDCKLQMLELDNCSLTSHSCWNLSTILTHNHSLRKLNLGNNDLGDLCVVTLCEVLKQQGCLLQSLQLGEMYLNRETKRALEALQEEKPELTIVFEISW
How it was run: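 Primary macrophages transfected with an ASC-GFP plasmid, then given LPS and nigericin to induce ASC specks. Imaged by confocal microscopy.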

[2] = biological target: T1, Gasdermin-D (Mus musculus) (UniProt Q9D8T2); assay: Inhibition of GSDMD cytosol-plasma membrane translocation in LPS-primed C57BL/6 mouse primary BMDM at 5 uM followed by nigericin stimulation by immunofluorescence assay
T1 sequence (whole entry): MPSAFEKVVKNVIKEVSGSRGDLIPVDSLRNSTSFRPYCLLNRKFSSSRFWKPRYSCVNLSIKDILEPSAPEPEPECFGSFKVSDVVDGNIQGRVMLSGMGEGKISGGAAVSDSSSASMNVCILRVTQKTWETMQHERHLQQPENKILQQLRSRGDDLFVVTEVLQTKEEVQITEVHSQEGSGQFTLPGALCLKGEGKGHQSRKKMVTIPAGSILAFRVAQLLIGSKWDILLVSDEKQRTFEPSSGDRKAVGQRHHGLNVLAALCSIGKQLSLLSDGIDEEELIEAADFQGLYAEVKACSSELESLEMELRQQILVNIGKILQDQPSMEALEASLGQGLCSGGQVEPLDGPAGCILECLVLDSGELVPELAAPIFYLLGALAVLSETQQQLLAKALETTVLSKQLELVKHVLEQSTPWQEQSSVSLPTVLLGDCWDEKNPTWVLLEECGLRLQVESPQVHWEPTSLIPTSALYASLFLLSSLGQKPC
How it was run: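 Macrophages were LPS-primed, then stimulated with nigericin, in immortalized and primary cells. Anti-GSDMD immunofluorescence, with line-intensity histograms of cytosol versus plasma-membrane localization. Mean ± SEM, n ≥ 3 independent experiments.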

[3] = biological target: NACHT, LRR and PYD domains-containing protein 3 (Mus musculus) (UniProt Q8R4B8); assay: Activation of NLRP3 inflammasome in LPS-primed mouse […] cells assessed as suppression of ATP-induced pyroptosis at 5 uM; type: cell-based; conditions: J774.A1
How it was run: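 ATP used as a separate NLRP3 inflammasome activator in macrophages to induce pyroptosis.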

BMDM = assay: Induction of ROS generation in LPS-primed C57BL/6 mouse primary BMDM assessed as increase in nigericin-induced ROS level at 5 uM by DCFH-DA probe based FACS analysis; type: functional, cell-based
How it was run: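 Nigericin-stimulated macrophages loaded with DCFH-DA; ROS read as a shift in fluorescence by flow cytometry.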

Caspase-8 (Mus musculus) = biological target: T2, Caspase-8 (Mus musculus) (UniProt O89110); assay: Inhibition of caspase-8 activity in LPS-primed immortalized mouse […] cells assessed as reduction in nigericin-induced caspase-8 cleavage at 5 uM by Western blot analysis; type: cell-based; conditions: J774.A1
T2 sequence (whole entry): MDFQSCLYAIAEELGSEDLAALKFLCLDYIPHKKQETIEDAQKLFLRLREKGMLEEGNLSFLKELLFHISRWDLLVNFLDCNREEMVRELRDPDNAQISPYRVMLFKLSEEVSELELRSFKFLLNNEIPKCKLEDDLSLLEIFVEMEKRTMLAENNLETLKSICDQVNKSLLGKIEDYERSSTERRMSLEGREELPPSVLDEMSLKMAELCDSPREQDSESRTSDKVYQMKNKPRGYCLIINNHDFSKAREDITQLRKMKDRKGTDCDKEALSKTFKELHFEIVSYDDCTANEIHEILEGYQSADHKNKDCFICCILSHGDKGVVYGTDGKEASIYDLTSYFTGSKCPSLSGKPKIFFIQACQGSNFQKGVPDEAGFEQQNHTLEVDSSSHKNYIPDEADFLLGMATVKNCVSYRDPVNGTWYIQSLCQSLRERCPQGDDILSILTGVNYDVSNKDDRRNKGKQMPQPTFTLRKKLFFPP
How it was run: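 Western blot of full-length and cleaved caspase-1 and caspase-8 in J774A.1 cells after nigericin, with tubulin as loading control. Bands quantified as bar graphs.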

Mus musculus [4] = assay: Antiinflammatory activity against LPS-induced sepsis C57BL/6J mouse model assessed as reduction in serum IL-1beta level at 20 mg/kg, iv administered as single dose for 1 hr prior to LPS challenge and measured after 24 hrs of compound treatment by ELISA; type: functional, organism-based
[5] = Lipid-water partition coefficient, logP of the compound; type: physicochemical
Mus musculus [6] = assay: Antiinflammatory activity against LPS-induced sepsis C57BL/6J mouse model assessed as reduction in alveolar epithelial architecture damage at 20 mg/kg, iv administered as single dose for 1 hr prior to LPS challenge and measured after 48 hrs by hematoxylin-eosin staining based inverted microscopy analysis; type: functional, organism-based
J774.A1 = assay: Inhibition of pyroptosis in LPS-primed immortalized mouse […] cells assessed as reduction in poly (dA:dT) induced […] secretion by ELISA; type: functional, cell-based
How it was run: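 J774A.1 cells stimulated with flagellin or poly(dA:dT). IL-1β release measured by ELISA. Mean ± SEM, n ≥ 3 independent experiments.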

Caspase-1 (Mus musculus) = biological target: T3, Caspase-1 (Mus musculus) (UniProt P29452); assay: Inhibition of caspase-1 activity in LPS-primed immortalized mouse […] cells assessed as reduction in nigericin-induced GSDMD cleavage at 5 uM by Western blot analysis; type: cell-based; conditions: J774.A1
T3 sequence (whole entry): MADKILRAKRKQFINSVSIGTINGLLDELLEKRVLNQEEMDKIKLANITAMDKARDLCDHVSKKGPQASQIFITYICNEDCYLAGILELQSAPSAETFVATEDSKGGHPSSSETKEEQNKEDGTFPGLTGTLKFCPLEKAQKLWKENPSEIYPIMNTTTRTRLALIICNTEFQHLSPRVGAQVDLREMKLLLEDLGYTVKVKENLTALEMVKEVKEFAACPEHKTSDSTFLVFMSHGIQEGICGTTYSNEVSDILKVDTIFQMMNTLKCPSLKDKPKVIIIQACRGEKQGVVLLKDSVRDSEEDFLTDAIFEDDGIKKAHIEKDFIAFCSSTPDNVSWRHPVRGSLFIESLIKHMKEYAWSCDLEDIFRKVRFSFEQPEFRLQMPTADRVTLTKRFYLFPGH
How it was run: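 Western blot for GSDMD cleavage in immortalized macrophages, with tubulin as loading control. Representative of n ≥ 3 independent experiments.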

Compound: CCOC(CN1C(=O)C(NC(=O)Nc2ccc(C)cc2)(C(F)(F)C(=O)Nc2ccc(C)cc2)c2ccccc21)OCC (stereo not given)
- Activity [1]: inactive
- inhibition [2]: Active
- Activity [3]: Active
- Activity (BMDM): Active
- inhibition (Caspase-8 (Mus musculus)): inactive
- Activity (Mus musculus [4]): Active
- logP [5]: 4.1
- Activity (Mus musculus [6]): Active
- inhibition (J774.A1): Active
- inhibition (Caspase-1 (Mus musculus)): Active
